Screening results as filed in PubChem BioAssay.
This is a sample that favours compounds with a hit; in the whole collection about 1.7% have one here.
Casp6 inh – caspase-6 (human) enzyme inhibition | P55212 | purified caspase-6, Z-VEID-R110 cleavage fluorescence | inhibition, % at 12.5 µM | hit rate 0.53% among 350,000;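 active = mean inhibition across replicates at least about 35%, with every replicate also reaching that limit, limit read from the data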
Target sequence (P55212 24-179 limits assumed): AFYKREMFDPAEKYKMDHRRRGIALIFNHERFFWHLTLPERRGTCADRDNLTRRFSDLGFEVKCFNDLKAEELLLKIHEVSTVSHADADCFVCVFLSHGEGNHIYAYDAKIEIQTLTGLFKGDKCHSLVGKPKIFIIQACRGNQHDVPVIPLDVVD
Target sequence (P55212 194-293 limits assumed): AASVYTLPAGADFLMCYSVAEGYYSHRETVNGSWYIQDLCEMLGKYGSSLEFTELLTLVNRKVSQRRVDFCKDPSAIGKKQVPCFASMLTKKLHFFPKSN
Scp-1 inhibitor – Scp-1 (human) phosphatase inhibition; inhibition, % at 20 µM; Q9GZU7; AID 493091; Recombinant Scp1, phosphopeptide, malachite green phosphate absorbance; hit rate 0.88% among 340,000;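 active = inhibition above about 50% at 20 µM, limit read from the data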
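Incubation: 45 min enzyme reaction at room temperature / System: truncated SCP-1 phosphatase (76-261aa) / Reagent: Phospho 17-mer peptide substrate / Buffer or medium: Acidic Tris acetate buffer with magnesium and detergent / Signal: absorbance at 630 nm / Doses: one concentration, 20 µM, with 1.0% DMSO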
STEP inh – blocks human striatal-enriched tyrosine phosphatase | P54829 | recombinant STEP, OMFP fluorogenic substrate, fluorescence | inhibition, % at 20 µM | hit rate 0.25% among 360,000 | AID 588621;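 active = inhibition at 20 µM, scaled per plate between control wells, above about 37%, limit read from the data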
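System: STEP (striatal-enriched tyrosine phosphatase) enzyme, cell-free; medium: Bis-Tris pH 6.0 buffer with DTT, detergent; dosing: 20 µM, 1% DMSO; times: reaction 20 min, ambient temperature; detection: fluorescence, 480/540 nm; read-out basis: normalized % inhibition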
SUMO1-SIM PPI – SUMO1-SIM interaction modulation. P63165. SUMO1 binding to a labelled peptide, TR-FRET, 1 h. inhibition, % at 20 µM. hit rate 0.33% among 360,000; in the data active = inhibition above about 37%
Target sequence (P63165 whole entry, looked up): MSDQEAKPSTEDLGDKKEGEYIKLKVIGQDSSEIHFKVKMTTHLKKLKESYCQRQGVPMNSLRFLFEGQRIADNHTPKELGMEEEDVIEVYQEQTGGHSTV
DNMT1 inh – inhibitors of human DNMT1 | P26358 | DNMT1 molecular beacon, Hinp1I cleavage, fluorescence | AID 588458 | inhibition (reported as % activation of signal), % at 10 µM | hit rate 0.83% among 360,000; in the data active = inhibition above about 50%
LMPTP block – blocks human LMPTP phosphatase | P24666 | recombinant LMPTP-A, OMFP fluorogenic substrate, fluorescence intensity | inhibition, % at 20 µM | hit rate 0.22% among 360,000;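 active = compounds that cut the enzyme signal by at least half of the control window in the single-dose screen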
Target sequence (P24666 whole entry, looked up): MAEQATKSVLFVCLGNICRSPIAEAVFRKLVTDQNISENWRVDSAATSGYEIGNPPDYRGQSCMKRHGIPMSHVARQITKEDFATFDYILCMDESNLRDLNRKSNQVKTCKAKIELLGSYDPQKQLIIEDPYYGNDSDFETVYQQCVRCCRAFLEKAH
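Material: LMPTP-A; amount: 0.625 nM enzyme; doses: single 20 µM dose; times: reaction 50 min, room temperature, dark; technique: fluorescence intensity of OMFP turnover product; benchmarks: no-enzyme and uninhibited controls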
DNMT1 inh conf – confirmation of human DNMT1 inhibitors. shares compounds with DNMT1 inh. DNMT1 molecular beacon HinP1I cleavage, fluorescence. inhibition, % at 10 µM. hit rate 8% among 2,300;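 active = average inhibition of at least 30% in the single-concentration confirmation test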
DNMT1 interf – shows spectral interference in the DNMT1 beacon assay. shares compounds with DNMT1 inh. activation (fluorescence interference), % at 10 µM. hit rate 1% among 2,300. AID 602387. DNMT1 molecular beacon spectral interference counterscreen, fluorescence 485/520;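 active = activation of at least 30% at 10 µM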;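 also: DNMT1 catalytic domain with a HinP1I cleavage step and a FAM/dabcyl DNA beacon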
Hits are given with their value; - = inactive; . = no result shown.

SMILES	Casp6 inh	Scp-1 inhibitor	STEP inh	SUMO1-SIM PPI	DNMT1 inh	LMPTP block	DNMT1 inh conf	DNMT1 interf
CC(=O)OC(C(=O)N1CCN(c2ccccc2F)CC1)c1ccccc1 (stereo not given)	.	-	-	-	-	-	.	.
O=C(NCc1ccc2c(c1)OCO2)c1cc2ncc(Br)cn2n1	.	72	-	-	71	52	-	-
Clc1ccc(Oc2ncnc3oc(-c4ccccc4)cc23)cc1	.	-	-	-	56	-	-	-
O=C(N=Nc1c(O)[nH]c2ccc(Br)cc12)c1cc(-c2cccs2)nc2ccccc12	-	-	-	-	65	-	-	-
Cc1c(Cl)cccc1NC(=O)CSc1nnc(C)n1-c1ccccc1	.	-	-	-	-	-	.	.
O=C(/C=C/c1ccco1)Nc1cccc(C(=O)Nc2ccccc2C(=O)O)c1	59.9	58.1	-	52.9	85.5	-	-	-
Cc1ccc(S(=O)(=O)/N=C2\C=C(NS(=O)(=O)c3ccccc3)C(=O)c3ccccc32)cc1	-	-	-	-	-	-	.	.
O=[N+]([O-])c1ccc(/C=C/c2ccc3ccccc3n2)cc1	-	-	-	-	-	-	.	.
CCC1(C)COC(C)(CC(=O)NNC(=O)Nc2ccccc2)OC1 (stereo not given)	-	-	-	-	81	-	-	-
c1cc2ccc3ccc(-n4cnnn4)c4ccc(c1)c2c34	.	-	-	-	60	-	-	-
Cc1ccc(-c2nnc(SCC(=O)Nc3sc(C)c(C)c3C#N)n2C)cc1	.	-	-	-	52	-	-	-
O=C(CCC1CCCN(C(=O)c2cccs2)C1)N1CCN(c2ccccn2)CC1 (stereo not given)	-	-	-	-	-	-	.	.
Cc1cc(NS(=O)(=O)c2ccc(NC(=O)COc3ccccc3C(C)(C)C)cc2)no1	-	-	-	-	-	-	.	.
Cc1cc(C)cc(N=C2NC(=O)/C(=C/c3cccs3)S2)c1	-	-	-	-	-	-	.	.
COc1cc(CCNC(=O)c2cnn3ccccc23)cc(OC)c1OC	-	-	-	-	79.8	-	-	-
O=C1CN(C(=O)NCC(=O)N[C@H](Cc2ccccc2)C(=O)O)c2ccccc2N1	-	-	-	-	74.3	-	-	-
CCc1ccc(NC(=O)Cc2ccc(NC3=NC4CS(=O)(=O)CC4S3)cc2)cc1 (stereo not given)	-	-	-	-	-	-	.	.
COc1ccc2c(c1)N(C)/C(=C/c1cccc[n+]1C)S2	-	-	-	-	-	-	.	.
Cc1ccccc1N1C(=O)C2C3CCC(O3)C2C1=O (stereo not given)	-	-	-	-	-	-	.	.
Cc1cc(C)c(S(=O)(=O)Nc2cc(SCC(=O)O)c(O)c3ccccc23)cc1C	.	-	.	.	.	.	.	.
CCOc1ccc(S(=O)(=O)N(CC(=O)N/N=C/c2ccc(-c3ccc([N+](=O)[O-])cc3)o2)c2ccccc2)cc1	.	-	-	-	99.9	-	-	-
O=C(NCc1ccccc1Br)c1cccc2c1C(=O)c1ccc(N3CCC(Cc4ccccc4)CC3)cc1S2(=O)=O	.	-	-	-	-	-	.	.
Cc1ccc(-n2nc3ccc(NC(=O)/C=C/c4ccco4)cc3n2)cc1	-	-	-	-	103.9	-	-	-
COc1ccccc1Nc1cc2cc(Br)ccc2c(=O)[nH]1	.	-	-	-	68.7	-	-	-
CC(C)OCCCNC(=O)c1c(N)n(/N=C/c2cccs2)c2nc3ccccc3nc12	-	-	-	-	60.2	-	-	-
SMILES	Casp6 inh	Scp-1 inhibitor	STEP inh	SUMO1-SIM PPI	DNMT1 inh	LMPTP block	DNMT1 inh conf	DNMT1 interf
CN(C)c1cccc(C(=O)OCc2cc(=O)oc3cc(O)ccc23)c1	.	61.5	40.8	-	82.2	-	-	-
O=[N+]([O-])c1cc(/C=N/n2c(-c3ccncc3)n[nH]c2=S)ccc1Cl	.	-	-	-	54.9	-	-	-
CC(=O)NCCC(=O)Nc1cccc(S(=O)(=O)N(C)c2ccccc2)c1	.	-	-	-	56	-	-	-
COc1ccc(-c2cnc3c(c2)C(=O)N([C@@H](C)CO)C[C@@H](C)[C@@H](CN(C)Cc2ccccc2)O3)cc1	-	.	.	.	.	.	.	.
O=C(N/N=C/c1ccccn1)c1cc(-c2cccc3ccccc23)n[nH]1	-	-	-	-	-	-	.	.
COc1ccc(NC(=O)CCCC(=O)OCC(F)(F)C(F)F)cc1	.	-	-	-	75	-	-	-
O=C(COC(=O)COc1ccccc1)NCc1ccco1	-	-	-	-	-	-	.	.
O=C(O)/C(=C\c1cccc(F)c1)c1ccc(S(=O)(=O)N2CCCCC2)s1	-	-	-	-	-	-	.	.
COCCNC(=O)/C(C#N)=C\c1ccc(CNC(=O)C(=O)Nc2ccc(C)c(C)c2)o1	-	-	-	-	-	-	.	.
Cc1ccc(C(CCN(Cc2ccccc2)C(=O)c2ccco2)c2ccco2)cc1 (stereo not given)	-	-	-	-	56	-	-	-
CCN(CC)CCN1c2ccccc2Sc2ccccc21	-	-	-	-	-	-	.	.
Cc1ccc2nc3c(cc(C(=O)NCCc4ccccc4)c(=N)n3CCN3CCOCC3)c(=O)n2c1	.	-	-	-	-	-	.	.
CC1=Nc2ccccc2/C1=C\c1sc(Nc2ccc(C)cc2)nc1O	-	-	-	-	-	-	.	.
Cc1ccsc1/C=N/N=C/c1sccc1C	-	-	-	-	56	-	-	-
COC(=O)c1ccc(NC(=S)Nc2ccccc2)cc1	-	-	-	-	-	-	.	.
O=c1ccn([C@@H]2O[C@H](CO)[C@@H](O)[C@H]2O)c(=O)[nH]1	.	-	-	-	81	-	-	-
Cc1cc(C)cc(Nc2nc(-c3ccc(S(=O)(=O)N4CCCC4)cc3)cs2)c1	-	-	-	-	96.5	-	-	-
CC1(C(=O)NS(=O)(=O)Cc2cccc(Cl)c2)CCN1C(=O)c1ccc(C2CCCCC2)cc1 (stereo not given)	-	.	-	-	78	-	-	-
CCOc1ccc2oc(C(=O)OCC(=O)N(CC(C)C)c3c(N)n(Cc4ccccc4)c(=O)[nH]c3=O)c(C)c2c1	-	-	-	-	-	-	.	.
O=C(Nc1ccc(N2CCCC2)cc1)c1cccc(F)c1	.	-	-	-	65	-	-	-
CN(C)CCCN(C(=O)/C=C/c1cccs1)c1nc2ccc(F)cc2s1	-	-	-	-	-	-	.	.
Cc1[nH][nH]c(=O)c1C(c1ccc(-c2ccccc2C(=O)O)o1)c1c(C)[nH][nH]c1=O	.	-	-	-	75	-	-	-
O=c1cc(Nc2cccc(Br)c2)[nH]c(=O)[nH]1	-	-	-	-	-	-	.	.
